{"data": "Measurements pooled from the literature", "cell line": "SK-BR-3", "observed": "cell growth or viability"}
{"Structure (SMILES)": "CN1CCN(c2ccc(Nc3ncc4cc(C#N)c(=O)n(C5CCCC5)c4n3)cc2)CC1", "method": "resazurin", "time": "96 h", "endpoint": "GI50", "value": "600 nM"}
{"Structure (SMILES)": "COC1=C2C[C@@H](C)C[C@H](OC)[C@H](O)[C@@H](C)/C=C(\\C)[C@H](OC(N)=O)[C@@H](OC)/C=C\\C=C(/C)C(=O)NC(=CC1=O)C2=O", "method": "SRB", "time": "72 h", "endpoint": "IC50", "value": "50 nM"}
{"Structure (SMILES)": "COc1cc(Nc2nccc(-c3cnn4nc(OC)ccc34)n2)cc(C(F)(F)F)c1", "method": "ATP luminescence", "endpoint": "IC50", "value": "340 nM"}
{"Structure (SMILES)": "CC(=O)c1c(C)c2cnc(Nc3ccc(N4CCNCC4)cn3)nc2n(C2CCCC2)c1=O", "method": "resazurin", "endpoint": "GI50", "value": "5000 nM"}
{"Structure (SMILES)": "Cc1cc(C)n(-c2nc(NN=Cc3c[nH]c4ccccc34)nc(Nc3ccc(Br)cc3)n2)n1", "method": "SRB", "time": "72 h", "endpoint": "IC50", "value": "6000 nM"}
{"Structure (SMILES)": "COc1cc(OC)c(/C=C/S(=O)(=O)Nc2ccc(OC)c(N)c2)c(OC)c1", "method": "trypan blue", "time": "96 h", "endpoint": "IC50", "value": "4 nM"}
{"Structure (SMILES)": "CC(C)C[C@H](NC(=O)[C@H](Cc1ccccc1)NC(=O)c1cnccn1)B(O)O", "method": "ATP luminescence", "endpoint": "IC50", "value": "8.8 nM"}
{"Structure (SMILES)": "CC(=O)O[C@H]1C(=O)[C@@]2(C)[C@H]([C@H](OC(=O)c3ccccc3)[C@]3(O)C[C@H](OC(=O)[C@H](O)[C@@H](NC(=O)c4ccccc4)c4ccccc4)C(C)=C1C3(C)C)[C@]1(OC(C)=O)CO[C@@H]1C[C@@H]2O", "method": "MTT", "time": "72 h", "endpoint": "IC50", "value": "5 nM"}
{"Structure (SMILES)": "NNc1nc(Nc2ccccc2)nc(Nc2ccc(Br)cc2)n1", "method": "SRB", "time": "72 h", "endpoint": "IC50", "value": "> 30000 nM"}
{"Structure (SMILES)": "COc1cccc2c1C(=O)c1c(O)c3c(c(O)c1C2=O)C[C@@](O)(C(=O)CO)C[C@@H]3O[C@H]1C[C@H](N)[C@H](O)[C@H](C)O1", "method": "MTT", "time": "72 h", "endpoint": "IC50", "value": "1650 nM"}
